The source of these data is ChEMBL document CHEMBL4340559, “Design and synthesis of functionalized coumarins as potential anti-austerity agents that eliminates cancer cells' tolerance to nutrition starvation” (Bioorg Med Chem Lett, 2019).

For series [1], the system named is PANC-1. As to the kind of experiment: Antiausteritic activity against human PANC1 cells in nutrient-deprived medium measured after 24 hrs by WST8 assay. The series is classed as functional. Background: Tetrazolium dyes change colour on reduction, which living cells bring about.
The test system of series [2] is PANC-1. Briefly: Cytotoxic activity against human PANC1 cells in nutrient-rich medium measured after 24 hrs by WST8 assay. The series is classed as cell-based. The following applies: panc-1, 24 h.
In series [3] the test system is PANC-1. Briefly: Antiausteritic activity against human PANC1 cells in nutrient deprived medium assessed as cell death at 5 uM measured at 13 to 20 hrs by automated time-lapse microscopic method. The series is classed as functional, cell-based. The method, boiled down: (§1)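 PANC-1 cells in NDM were held in a stage-top incubator with 5 μM compound, with untreated NDM control run alongside. Images were captured every 10 min for 24 h. Mobility, shrinkage and death were followed over time.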

The test system of series [4] is PANC-1. Briefly: Inhibition of colony formation in human PANC1 cells at 12.5 uM in the nutrient rich DMEM media treated for 24 hrs followed by compound washout and subsequent incubation for 10 days by crystal violet staining based assay relative to untreated control. In kind it is functional. The procedure, abridged: (§2)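 PANC-1 cells were exposed 24 h to 12.5, 25 or 50 μM in nutrient-rich DMEM. Medium was then replaced with fresh DMEM and cells grown 10 d to form colonies. Read-out was the average area occupied by colonies relative to untreated control wells. Three replications; significance set at p < 0.05 versus control.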

In series [5] the test system is PANC-1. As to the kind of experiment: Antiausteritic activity against human PANC1 cells in nutrient deprived medium assessed as appearance of rounded cells at 1.25 uM after 24 hrs by ethidium bromide/acridine orange staining based phase contrast microscopic method. The series is classed as functional, cell-based. The procedure, abridged:
(§3)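 PANC-1 cells exposed 24 h in nutrient-deprived medium (NDM) alongside untreated control, then stained with ethidium bromide/acridine orange. AO enters all cells and fluoresces green. EB enters only dead or dying cells and fluoresces red. Cells were scored by fluorescence colour and morphology.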

Series [6] deals with PANC-1. As to the kind of experiment: Inhibition of colony formation in human PANC1 cells at 25 uM in the nutrient rich DMEM media treated for 24 hrs followed by compound washout and subsequent incubation for 10 days by crystal violet staining based assay relative to untreated control. In kind it is functional. The method, boiled down: as §2
The subject of series [7] is PANC-1. Briefly: Antiausteritic activity against human PANC1 cells in nutrient deprived medium assessed as rupture of cell membrane at 1.25 uM after 24 hrs by ethidium bromide/acridine orange staining based phase contrast microscopic method. The series is classed as functional. The method, boiled down: as §3
The test system of series [8] is PANC-1. As to the kind of experiment: Inhibition of colony formation in human PANC1 cells at 12.5 to 50 uM in the nutrient rich DMEM media treated for 24 hrs followed by compound washout and subsequent incubation for 10 days by crystal violet staining based assay. In kind it is functional, cell-based. The procedure, abridged:
as §2

The test system of series [9] is PANC-1. As to the kind of experiment: Antiausteritic activity against human PANC1 cells in nutrient deprived medium assessed as plasma blebbing at 1.25 uM after 24 hrs by ethidium bromide/acridine orange staining based phase contrast microscopic method. In kind it is functional, cell-based. The procedure, abridged:
as §3

The test system of series [10] is PANC-1. As to the kind of experiment: Antiausteritic activity against human PANC1 cells in nutrient deprived medium assessed as cell shrinkage at 5 uM measured at 7 hrs by automated time-lapse microscopic method. In kind it is functional, cell-based. The procedure, abridged:
as §1

Series [11] relates to PANC-1. As to the kind of experiment: Inhibition of colony formation in human PANC1 cells at 50 uM in the nutrient rich DMEM media treated for 24 hrs followed by compound washout and subsequent incubation for 10 days by crystal violet staining based assay relative to untreated control. In kind it is functional. The method, boiled down: as §2
Series [12] concerns PANC-1. Briefly: Antiausteritic activity against human PANC1 cells in nutrient deprived medium assessed as inhibition of cell mobility at 5 uM measured within 4 hrs by automated time-lapse microscopic method. In kind it is functional, cell-based. The method, boiled down: as §1
The subject of series [13] is PANC-1. As to the kind of experiment: Antiausteritic activity against human PANC1 cells in nutrient deprived medium assessed as leakage of cellular contents into culture media at 1.25 uM after 24 hrs by ethidium bromide/acridine orange staining based phase contrast microscopic method. The series is classed as functional, cell-based. The procedure, abridged: as §3

The structures appear in SMILES notation. The source made the active and inactive calls. The calls are words filed in the database; no cut-off is given here. A value given as a limit tells only on which side of the number the result lay.

Turning to `O=C(NCCCC1CCCCC1)c1cc2ccc(O)cc2oc1=O`, in series [1], the PC50 is 2.19 µM. For the same molecule, in series [2], the Activity entry was “Non-Toxic”.

As for `O=C(NCc1ccccc1)c1cc2ccc(O)cc2oc1=O`, the PC50 in [1] is above 100 µM. Moreover, in series [2], the Activity result is recorded as “Non-Toxic”.

Turning to `O=C(NCCCc1ccccc1Cl)c1cc2ccc(O)cc2oc1=O`, the PC50 in series [1] was determined as 12.6 µM. Besides, in series [2], the Activity result is reported as “Non-Toxic”.

In [1], `O=C(NCCc1ccccc1)c1cc2ccc(O)cc2oc1=O` registered a PC50 above 100 µM. Besides, the Activity result in series [2] is on record as “Non-Toxic”.

In the case of `O=C(NCCCc1ccccc1)c1cc2ccc(O)cc2oc1=O`, the result in series [3], in [5], in series [7], in series [9], in series [10] and in series [12] was Active. Besides, in [13], the result was Active. Further, at 12.5 µM the inhibition in series [4] was 8%. The inhibition (in general, the relative decrease from the control value, in per cent) at 25 µM in series [6] was determined as 11%. In addition, the inhibition result in series [8] is “Dose-dependent effect”. Besides, the inhibition at 50 µM in series [11] turned out to be 19%. This molecule also yielded a PC50 in [1] of 0.44 µM. The Activity entry in series [2] is “Non-Toxic”.

Consider `O=C(NCCCc1ccccc1)c1cc2cc(O)ccc2oc1=O`, for which the PC50 in series [1] is above 100 µM. Further, the Activity result in series [2] is recorded as “Non-Toxic”.

Regarding `O=C(NCCCc1ccccc1)c1cc2c(O)cccc2oc1=O`, the PC50 in [1] was above 100 µM. Moreover, the Activity result in series [2] is “Non-Toxic”.

In the case of `O=C(NCCCCc1ccccc1)c1cc2ccc(O)cc2oc1=O`, in series [1], the PC50 is 4.7 µM. Besides, in [2], the Activity entry is on record as “Non-Toxic”.

With `O=C(NCCCc1ccccc1)c1cc2cccc(O)c2oc1=O`, the PC50 in series [1] is 3.28 µM. For the same molecule, the Activity entry in series [2] is given as “Non-Toxic”.

In the case of `O=C(NCCCc1cccc(Cl)c1)c1cc2ccc(O)cc2oc1=O`, the PC50 in [1] was determined as 3.92 µM. The Activity entry in series [2] is “Non-Toxic”.

In series [1], `O=C(NCCCc1ccc(Cl)cc1Cl)c1cc2ccc(O)cc2oc1=O` yielded a PC50 of 3.45 µM. Moreover, the Activity result in [2] is given as “Non-Toxic”.

With `O=C(NCCCc1cccc(Cl)c1Cl)c1cc2ccc(O)cc2oc1=O`, the PC50 in [1] is 7.48 µM. For the same molecule, the Activity entry in series [2] is on record as “Non-Toxic”.

Molecule `O=C(NCCCc1ccccc1)c1cc2ccccc2oc1=O` had a PC50 in series [1] above 100 µM. Further, in [2], the Activity result is listed as “Non-Toxic”.

On to `O=C(NCCCc1ccc(Cl)cc1)c1cc2ccc(O)cc2oc1=O`, for which the PC50 in series [1] is 0.51 µM. In addition, the Activity result in series [2] was “Non-Toxic”.
